Molecules are shown by their SMILES.

This data set in a line: Toxicity liver stage against HepG2, at 10uM. Format: cell-based. The arrangement: test concentration 10 uM, cell line HepG2-A16-CD81EGFP. Particulars: human, HepG2-A16-CD81EGFP cells; read-out: INHIBITION
An outline of the steps: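 Uninfected HepG2-A16-CD81EGFP cells, 3 × 10^3 per well, 1536-well, plated on prespotted compound at 10 μM final, parasite-free screening media added to match infected plates; puromycin 10 μM positive, DMSO 0.5% negative; run in parallel with 48 h PbLuc assay at 37 °C, 5% CO2; viability by CellTiter-Glo luminescence, normalized to controls.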
Regarding `CCS(=O)(=O)N1CCC(CSc2ccccc2)C1` (configuration not stated), the cytotoxicity at 10 µM stood at 2.42%.

For the molecule `CSc1ccc(CN2CCCC3(CNC(=O)c4ccccc4O3)C2)cc1` (configuration not stated), the cytotoxicity at 10 µM turned out to be 3.52%.

Turning to `CN1CC(=O)N(c2ccccc2)CC12CCN(CC1CC1)C2` (configuration not stated), the cytotoxicity at 10 µM turned out to be 4.42%.

Regarding `COc1ccc(F)cc1-c1ccccc1CC1(C(=O)O)CCOCC1`, the cytotoxicity at 10 µM was 5.57%.

Turning to `CCc1cc(NC2CCC(N)CC2)n2nc(C)c(C)c2n1` (configuration not stated), the cytotoxicity at 10 µM is -4.33%.

As for `Cc1n[nH]c(C)c1NC(=O)CN1CCN(c2nccs2)C(C)C1` (configuration not stated), the cytotoxicity at 10 µM is -17.6%.

For `Cc1nsc(N2CCCN(c3ccc(C#N)cn3)CC2)n1`, the cytotoxicity at 10 µM is -1.32%.

As for `Cn1ccc(C(=O)N2CCCC2c2ccc3c(c2)OCCO3)cc1=O` (configuration not stated), the cytotoxicity at 10 µM was found to be 12.3%.

As to `Cc1ccc(N2CCCN(C(=O)c3cccc4c3ccn4C)CC2)nn1`, the cytotoxicity at 10 µM was found to be 0.983%.

Regarding `Cc1n[nH]c(C2CN(C(=O)c3ccco3)CCO2)n1` (configuration not stated), the cytotoxicity at 10 µM was -14.5%.

In the case of `CC(C)(CNc1ccccc1S(=O)(=O)C(F)F)N1CCOCC1`, the cytotoxicity at 10 µM came out at 12.2%.

As for `COc1ccc(C)cc1CN(C)CCCNS(C)(=O)=O`, the cytotoxicity at 10 µM is -43.2%.

Regarding `CCN(CC)C(=O)CN(C)C(=O)c1cc(-c2cccc(Cl)c2)no1`, the cytotoxicity at 10 µM was determined as 4.28%.

On to `C[C@H]1C[C@@H]2CCN(C(=O)c3ccccn3)C[C@H]2O1`, for which the cytotoxicity at 10 µM was 4.17%.

As to `CC(C)Nc1nc(O)cc(C(C)n2ncc3ccccc3c2=O)n1` (configuration not stated), the cytotoxicity at 10 µM turned out to be 2.81%.

For `CCc1nc(C2CCCN2C(=O)c2nc(C)n3ccccc23)no1` (configuration not stated), the cytotoxicity at 10 µM worked out at 1.85%.

On to `CCOc1cc(C=Cc2ncc(C(=O)NC)s2)ccc1OC`, for which the cytotoxicity at 10 µM is -0.58%.

Take `O=C(c1scc2c1OCCO2)N1CCOC(CCc2ccccc2)C1` (configuration not stated): the cytotoxicity at 10 µM was determined as 10.5%.

On to `NC(=O)CN1CCCC(Cc2ccc(N3CCOCC3)nn2)C1` (configuration not stated), for which the cytotoxicity at 10 µM is 8.21%.

For the molecule `CN(C)Cc1nnc(C2CCCN(c3nc(C(N)=O)cs3)C2)n1C` (configuration not stated), the cytotoxicity at 10 µM came out at 1.05%.

As to `COCC1CC2(CCN(C(=O)c3cccc(C)c3)CC2)CO1` (configuration not stated), the cytotoxicity at 10 µM was -5.15%.

As to `CC(C)c1noc(-c2ccc(NCc3noc(C(C)C)n3)nc2)n1`, the cytotoxicity at 10 µM is -6.49%.

With `Cc1cc(C)n(C2CCCN(C(=O)c3ccc4c(c3)COC4)C2)n1` (configuration not stated), the cytotoxicity at 10 µM was -6.1%.

Turning to `COc1ccc(-n2nnc(C(=O)NC(C)C)c2C2CC2)cc1`, the cytotoxicity at 10 µM is -14.7%.

For the molecule `O=C(C1CC1)N1CCC[C@]2(C[C@@H](OCc3ccncc3)CO2)C1`, the cytotoxicity at 10 µM is 6.46%.

Consider `COc1ccc(Cl)cc1NCC(=O)NCc1cccnc1OC`, for which the cytotoxicity at 10 µM is -10.3%.

Regarding `CCOc1ccc(C(=O)N(Cc2cnn(C)c2)C(C)C)cc1OCC`, the cytotoxicity at 10 µM was -8.4%.

`CC(C)c1nc(-c2cc(C(=O)O)c3ccccn23)cs1`: the cytotoxicity at 10 µM was determined as 7.43%.

For the molecule `COc1ccc(CN2CCCCC2Cn2nc(C)nc2C)cc1F` (configuration not stated), the cytotoxicity at 10 µM is -15%.

With `Cc1ccc(C(=O)O)cc1CNC(=O)CN1CC[C@](C)(O)C(C)(C)C1`, the cytotoxicity at 10 µM was -4.18%.

For `COc1cccc(CCC(=O)N2CCCC(c3nncn3C)C2)c1` (configuration not stated), the cytotoxicity at 10 µM was -20.1%.

Regarding `Cc1cnc2cc(C3CCN(C(=O)c4ccncc4)CC3)[nH]c2n1`, the cytotoxicity at 10 µM was -22.1%.

Regarding `CN(CC(=O)N1CCN(c2ncccn2)CC1)c1ccc(Cl)cn1`, the cytotoxicity at 10 µM is -9.65%.

With `Cn1ccnc1CNC1CCCN(Cc2noc(C3CC3)n2)C1` (configuration not stated), the cytotoxicity at 10 µM is -11.1%.

For `COc1ccc2nnc(C(=O)NCC3CCCC3)nc2c1`, the cytotoxicity at 10 µM is -3.35%.

For the molecule `COCCC(=O)N1CCC2(CCN(Cc3cccc(F)c3)CC2)CC1`, the cytotoxicity at 10 µM was -75%.

With `N[C@H]1CN(S(=O)(=O)N2CCCCCC2)C[C@@H]1c1ccccc1`, the cytotoxicity at 10 µM came to 2.14%.

For `COc1ccc(NC(C)c2nnnn2-c2ccccc2)cn1` (configuration not stated), the cytotoxicity at 10 µM is 3.99%.

As for `CC1(C(=O)N2CCOCC2)CN(Cc2c[nH]cn2)CCO1` (configuration not stated), the cytotoxicity at 10 µM is -4.61%.

Regarding `O=C(CCn1nc(C(F)(F)F)c(Br)c1C1CC1)NN1CCOCC1`, the cytotoxicity at 10 µM came out at 8.85%.

Turning to `COc1ncccc1CN1C[C@@H]2OCCN(CCN(C)C)[C@@H]2C1`, the cytotoxicity at 10 µM amounted to 11.8%.

With `O=c1cc(-c2cccnc2)nc(-c2ccc(CN3CC[C@H](O)C3)cc2)[nH]1`, the cytotoxicity at 10 µM is 3.98%.

On to `Cc1ccc(CC2CCCN2CC(=O)NCc2ccccn2)cc1` (configuration not stated), for which the cytotoxicity at 10 µM came out at 6.46%.

For the molecule `CCNC(=O)CN1CCN(c2ccnc3c(F)ccc(F)c23)CC1`, the cytotoxicity at 10 µM is 11.7%.

On to `COCC1CN(c2ccc(C#N)c(Cl)c2)CCO1` (configuration not stated), for which the cytotoxicity at 10 µM is 4.86%.

For `COc1ccnc(N2CCN(CC(=O)N3CCC(C)CC3)CC2)n1`, the cytotoxicity at 10 µM is -3.63%.

With `Fc1cccc(C2CCCN2Cc2nnnn2C2CC2)c1` (configuration not stated), the cytotoxicity at 10 µM was 2.8%.

On to `NC(=O)CN1CCCN(C(=O)Cc2ccc3c(c2)OCCO3)CC1`, for which the cytotoxicity at 10 µM came out at 0.169%.

Regarding `Cc1ccccc1-c1cc(NC(=O)Cn2ccccc2=O)n(C)n1`, the cytotoxicity at 10 µM was 3.8%.

In the case of `CCCN(C(=O)CS(=O)(=O)c1ccccc1)c1cccc(C)c1`, the cytotoxicity at 10 µM was determined as 2.08%.

`CCOc1ccnc(N2CCCN(c3nc(CC)ns3)CC2)n1`: the cytotoxicity at 10 µM was 1.19%.

Turning to `Cc1ccc(-c2nc(CN3CC(n4nc(C)cc4C)C3)no2)cc1`, the cytotoxicity at 10 µM is -1.64%.

As for `O=C(C[C@@H]1COC[C@H]2CN(C(=O)c3cccnc3)C[C@@H]12)N1CCOCC1`, the cytotoxicity at 10 µM was -105%.

For `CCN(CC1CCCO1)C(=O)Nc1cc(C)ccc1S(C)(=O)=O` (configuration not stated), the cytotoxicity at 10 µM is -12.5%.

For `COCCN1CCO[C@H]2CN(C(=O)c3cccs3)C[C@H]21`, the cytotoxicity at 10 µM was found to be 2.1%.

With `CCOC(=O)CC1CCCCN1C(=O)CCc1cc(Cl)no1` (configuration not stated), the cytotoxicity at 10 µM stood at 6.95%.

As to `CNc1nc(C)cc(NC2CCCN(C3Cc4ccccc4C3)C2)n1` (configuration not stated), the cytotoxicity at 10 µM was 12.5%.

Consider `Cc1oncc1C(=O)N1CC[C@@H]2[C@@H]1CC(=O)N2Cc1cccnc1`, for which the cytotoxicity at 10 µM came to 5.44%.

With `O=c1oc(-c2ccc(F)cc2)nn1CCc1ccccn1`, the cytotoxicity at 10 µM is -5.65%.

In the case of `Cc1ccc(CN2CCOCC2c2[nH]ncc2C)cn1` (configuration not stated), the cytotoxicity at 10 µM was determined as 4.52%.

As for `Cc1nnc2n1CCN(C(=O)c1cn(-c3ccccc3Cl)nn1)C2`, the cytotoxicity at 10 µM was -4.55%.

In the case of `CC(C)NC(=O)[C@@H]1C[C@H]2NCC[C@H]2O1`, the cytotoxicity at 10 µM is -96.9%.

Take `c1ccc(OCCSC2=NCCN2)cc1`: the cytotoxicity at 10 µM was 1.52%.

As to `CSc1nsc(NC(=O)c2cc(C3CC3)nn2C)n1`, the cytotoxicity at 10 µM turned out to be 6.86%.

Turning to `Cc1c(C(=O)N(C)c2ccccc2)cccc1N(C)S(C)(=O)=O`, the cytotoxicity at 10 µM is 6.36%.

On to `CNC(=O)c1cccc(CNC2CCSc3c(Cl)cccc32)c1` (configuration not stated), for which the cytotoxicity at 10 µM worked out at 12.8%.

Take `N#Cc1cnc(NCc2cccc(C(=O)N3CCCC3)c2)c(Cl)c1`: the cytotoxicity at 10 µM is -0.657%.

As for `CC(O)CN1CCN(C(=O)CCOc2ccccc2F)CC1` (configuration not stated), the cytotoxicity at 10 µM came out at 3.66%.

As to `O=C(Cn1ccc2ccccc21)NCc1ccc(C(=O)O)cc1`, the cytotoxicity at 10 µM is -6.13%.

Regarding `CN(C)c1ncnc2c1CCN(c1ccccc1)CC2`, the cytotoxicity at 10 µM was found to be 13.4%.

In the case of `O=C(Nc1nc2c(s1)CN(S(=O)(=O)C1CC1)CC2)c1ccc(Cl)s1`, the cytotoxicity at 10 µM turned out to be 21.3%.

Consider `O=C(CCCNc1ncccn1)Nc1ccc(Cn2cncn2)cc1`, for which the cytotoxicity at 10 µM came to 0.55%.

Consider `CC(C)(C)CNC(=O)c1ccc(C(=O)O)cc1`, for which the cytotoxicity at 10 µM is -8.17%.

For the molecule `COc1c(CNC2CCCOc3ccccc32)c(C)nn1C` (configuration not stated), the cytotoxicity at 10 µM was found to be 1.86%.

Take `O=C(NCCNS(=O)(=O)c1ccc(C(F)(F)F)cc1)c1ccoc1`: the cytotoxicity at 10 µM is -1.36%.

Regarding `CC(C)n1ccnc1CN1CCCN(C(=O)c2cc(Cl)c[nH]2)CC1`, the cytotoxicity at 10 µM is -3.79%.

In the case of `CC(C)n1ccnc1CN1CCCN(C(=O)c2ncccc2O)CC1`, the cytotoxicity at 10 µM was -3.45%.

Consider `c1ccc(CN2C[C@@H]3CCCO[C@@H]3[C@H](Nc3ccccn3)C2)nc1`, for which the cytotoxicity at 10 µM was -7.39%.

As for `Cn1c(=O)c2cc(C(=O)NCc3ccncc3)ccc2n(C)c1=O`, the cytotoxicity at 10 µM was -11.1%.

For the molecule `Cn1cccc1CN(C(=O)CC(CC(=O)O)c1cccs1)C1CC1` (configuration not stated), the cytotoxicity at 10 µM was 2.27%.

Regarding `Cc1cn2c(CN(C)C(=O)c3ncoc3C)c(C)nc2s1`, the cytotoxicity at 10 µM is -3.28%.

In the case of `CC(C)[C@H]1COC(=O)N1Cc1nccn1C1CC1`, the cytotoxicity at 10 µM was -15.4%.

Regarding `COc1ccc(S(=O)(=O)N2CCC(S(C)(=O)=O)CC2)cc1C`, the cytotoxicity at 10 µM came to 2.4%.

For the molecule `CC(C)Cc1n[nH]c(C2CC(=O)N(CC(C)C)C2)n1` (configuration not stated), the cytotoxicity at 10 µM turned out to be 3.49%.

Consider `CS(=O)(=O)NCCNC(=O)C1(c2cccc(Cl)c2)CC1`, for which the cytotoxicity at 10 µM amounted to 5.63%.

On to `Cc1nc(C)n(CC2CN(Cc3noc(C4CC4)n3)CCO2)n1` (configuration not stated), for which the cytotoxicity at 10 µM was -8.15%.

On to `O=C(C1CCOC1)N1CCC(OCc2ccccc2)CC1` (configuration not stated), for which the cytotoxicity at 10 µM was determined as 3.15%.

As to `Cc1nnc(CSc2ccccn2)o1`, the cytotoxicity at 10 µM came out at 14.3%.

As for `Cc1nn(C)c(Cl)c1CNCc1cccnc1N1CCN(C)CC1`, the cytotoxicity at 10 µM is -9%.

Regarding `O=C(Nc1ccnc2ccnn12)c1ccc(N2CCC(O)CC2)cc1`, the cytotoxicity at 10 µM stood at 53.4%.

On to `O=C(NCc1cnc2n1CCN(Cc1cccs1)C2)c1ccno1`, for which the cytotoxicity at 10 µM was -110%.

On to `CCCn1cc(-c2cc(C(=O)N(C)C)c3cccc(C)c3n2)cn1`, for which the cytotoxicity at 10 µM stood at 5.11%.

For `CS(=O)(=O)N1CCc2c(cccc2NC(=O)NC2CCCC2)C1`, the cytotoxicity at 10 µM is -6.78%.

In the case of `CCOC(=O)CNC(=O)NCc1cccn1Cc1ccccc1`, the cytotoxicity at 10 µM came out at 9.71%.

On to `CCS(=O)(=O)N1CCCc2ccc(NC(=O)Cc3ccc(F)cc3)cc21`, for which the cytotoxicity at 10 µM is 18.6%.

As to `Cc1c(Br)cccc1C(=O)NCC1CCCNC1` (configuration not stated), the cytotoxicity at 10 µM was found to be 19.8%.

As to `CC(O)CNCc1ccc(OCc2ccc3c(c2)OCCO3)cc1` (configuration not stated), the cytotoxicity at 10 µM is -4.61%.

Values taken from ChEMBL document CHEMBL4513216, “Probing the Open Global Health Chemical Diversity Library for Multistage-Active Starting Points for Next-Generation Antimalarials” (ACS Infect Dis, 2020).
